# Reference: ChEMBL document CHEMBL2029337, “Synthesis and antimicrobial activities of structurally novel S,S'-bis(heterosubstituted) disulfides” (Bioorg Med Chem Lett, 2012)
# Calls of active or inactive are those of the source. The rule behind the calls is not given here.
# Experiments:
# Staphylococcus aureus [1] = experiment: Antibacterial activity against methicillin-resistant Staphylococcus aureus ATCC 43300 assessed as growth inhibition at 20 ug after 24 hrs by agar-diffusion assay in presence of CoA; format: functional, organism-based
# Outline: (§1)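 Kirby-Bauer well diffusion on an MRSA lawn (0.5 McFarland suspension swabbed onto tryptic soy agar). Four test agents sat in wells equidistant from a centre well holding 1 mg of additive in DMSO; a DMSO-only centre well served as vehicle control. After overnight incubation at 37 °C, the inhibition zones were examined for size or shape change.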
# Staphylococcus aureus [2] = experiment: Antibacterial activity against methicillin-resistant Staphylococcus aureus ATCC 43300 assessed as growth inhibition at 20 ug after 24 hrs by agar-diffusion assay in presence of valine; format: functional, organism-based; outline: as §1
# Staphylococcus aureus [3] = experiment: Antibacterial activity against methicillin-resistant Staphylococcus aureus ATCC 43300 assessed as growth inhibition at 20 ug after 24 hrs by agar-diffusion assay in presence of iPrSSiPr; format: functional, organism-based; outline: as §1
# Staphylococcus aureus [4] = experiment: Antibacterial activity against methicillin-resistant Staphylococcus aureus ATCC 43300 assessed as growth inhibition at 20 ug after 24 hrs by agar-diffusion assay in presence of PPh3; format: functional, organism-based; outline: as §1
# Staphylococcus aureus [5] = experiment: Antibacterial activity against methicillin-resistant Staphylococcus aureus ATCC 43300 assessed as growth inhibition at 20 ug after 24 hrs by agar-diffusion assay in presence of cystine; format: functional, organism-based
# Staphylococcus aureus [6] = experiment: Antibacterial activity against methicillin-resistant Staphylococcus aureus ATCC 43300 assessed as growth inhibition at 20 ug after 24 hrs by agar-diffusion assay in presence of GSH; format: functional, organism-based; outline: as §1
# Staphylococcus aureus [7] = experiment: Antibacterial activity against methicillin-resistant Staphylococcus aureus ATCC 43300 assessed as growth inhibition at 20 ug after 24 hrs by agar-diffusion assay in presence of glycine; format: functional, organism-based; outline: as §1
# Staphylococcus aureus [8] = experiment: Antibacterial activity against methicillin-resistant Staphylococcus aureus ATCC 43300 assessed as growth inhibition at 20 ug after 24 hrs by agar-diffusion assay in presence of lysine; format: functional, organism-based; outline: as §1
# Escherichia coli = experiment: Antibacterial activity against Escherichia coli K-12 […] by agar dilution method; format: functional, organism-based
# [9] = Cytotoxicity against bovine primary aortic endothelial cells at 20 ug/mL after 48 hrs by MTT assay; format: cell-based, Bos taurus; details: cattle, endothelial cell
# Outline: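 Primary bovine aortic endothelial cells were kept in EBM-2 with 10% FBS and penicillin/streptomycin at 37 °C under 5% CO₂. Cells were trypsinized, counted and plated in 96-well dishes, then treated for 48 h. MTT was added and formazan dissolved in DMSO; absorbance was read at 540 nm with 660 nm background. Viability is expressed as percent of untreated control.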
# Staphylococcus aureus [10] = experiment: Antibacterial activity against methicillin-resistant Staphylococcus aureus ATCC 43300 assessed as growth inhibition at 50 ug after 24 hrs by agar-diffusion assay in presence of iPrSSiPr; format: functional, organism-based; outline: as §1
# Staphylococcus aureus [11] = experiment: Antibacterial activity against methicillin-resistant Staphylococcus aureus ATCC 43300 assessed as growth inhibition at 50 ug after 24 hrs by agar-diffusion assay in presence of glycine; format: functional, organism-based; outline: as §1
# Staphylococcus aureus [12] = experiment: Antibacterial activity against methicillin-resistant Staphylococcus aureus ATCC 43300 assessed as growth inhibition at 50 ug after 24 hrs by agar-diffusion assay in presence of PPh3; format: functional, organism-based; outline: as §1
# Staphylococcus aureus [13] = experiment: Membrane disrupting activity in methicillin-resistant Staphylococcus aureus ATCC 43300 by scanning electron microscopy; format: functional, organism-based
# Outline: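 Scanning electron microscopy of MRSA cells before and after disulfide treatment during Kirby-Bauer agar diffusion experiments, assessing external cell morphology and cell-wall integrity.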
# [14] = Antibacterial activity against Francisella tularensis subspecies holarctica LVS after 48 hrs by broth dilution method; format: functional, Francisella tularensis subsp. holarctica LVS
# Staphylococcus aureus [15] = experiment: Antibacterial activity against methicillin-resistant Staphylococcus aureus ATCC 43300 assessed as growth inhibition at 1 mg after 24 hrs by agar-diffusion assay; format: functional, organism-based; outline: as §1
# Staphylococcus aureus [16] = experiment: Antibacterial activity against methicillin-resistant Staphylococcus aureus ATCC 43300 assessed as growth inhibition at 50 ug after 24 hrs by agar-diffusion assay in presence of GSH; format: functional, organism-based; outline: as §1
# Staphylococcus aureus [17] = experiment: Antibacterial activity against methicillin-susceptible Staphylococcus aureus ATCC 25923 assessed as reduction in bacterial counts at 4 ug/mL after overnight incubation […] (reference value: 7.60 x 10^8 cfu/mL); format: functional
# Outline: (§2)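 Viability count assay against S. aureus ATCC 25923. All tubes started at 10⁵ cfu/mL, and viable bacteria were counted before and after incubation with disulfide at the line's concentration. Tubes without disulfide served as the growth reference. Performed in triplicate.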
# Staphylococcus aureus [18] = experiment: Antibacterial activity against methicillin-resistant Staphylococcus aureus ATCC 43300 assessed as growth inhibition at 50 ug after 24 hrs by agar-diffusion assay in presence of lysine; format: functional, organism-based; outline: as §1
# Staphylococcus aureus [19] = experiment: Antibacterial activity against methicillin-resistant Staphylococcus aureus ATCC 43300 assessed as growth inhibition at 50 ug after 24 hrs by agar-diffusion assay in presence of valine; format: functional, organism-based; outline: as §1
# Staphylococcus aureus [20] = experiment: Antibacterial activity against methicillin-susceptible Staphylococcus aureus ATCC 25923 […] by agar dilution method; format: functional
# Candida albicans = experiment: Antifungal activity against Candida albicans assessed as reduction in viability by trypan blue staining; format: functional
# Outline: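 C. albicans was exposed in YNB to a 1, 0.5, 0.25 and 0.125 series, following the NCCLS fungal protocol. Non-viable cells were stained with trypan blue and counted in a cell-counting chamber under a microscope at 40X. Controls were untreated cells in YNB and cells heat-killed in PBS (boiled 5 min).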
# Staphylococcus aureus [21] = experiment: Antibacterial activity against methicillin-resistant Staphylococcus aureus ATCC 43300 […] by agar dilution method; format: functional
# Staphylococcus aureus [22] = experiment: Antibacterial activity against methicillin-resistant Staphylococcus aureus ATCC 43300 assessed as growth inhibition at 50 ug after 24 hrs by agar-diffusion assay in presence of cystine; format: functional, organism-based
# Staphylococcus aureus [23] = experiment: Antibacterial activity against methicillin-resistant Staphylococcus aureus ATCC 43300 assessed as reduction in bacterial counts at 4 ug/mL after overnight incubation by […] (reference value: 4.02 x 10^8 cfu/mL); format: functional
# Staphylococcus aureus [24] = experiment: Antibacterial activity against methicillin-resistant Staphylococcus aureus ATCC 43300 assessed as reduction in bacterial counts at 2 ug/mL after overnight incubation by […] (reference value: 4.02 x 10^8 cfu/mL); format: functional
# Staphylococcus aureus [25] = experiment: Antibacterial activity against methicillin-susceptible Staphylococcus aureus ATCC 25923 assessed as reduction in bacterial counts at 2 ug/mL after overnight incubation […] (reference value: 7.60 x 10^8 cfu/mL); format: functional; outline: as §2
# Bartonella sp. = experiment: Antibacterial activity against Bartonella ssp. […] by agar dilution method; format: functional
# Staphylococcus aureus [26] = experiment: Antibacterial activity against methicillin-resistant Staphylococcus aureus ATCC 43300 assessed as growth inhibition at 50 ug after 24 hrs by agar-diffusion assay in presence of CoA; format: functional, organism-based; outline: as §1
smiles,measurement,setting,value
C=CC(=O)O[C@H]1C(=O)N(SC)[C@H]1c1ccccc1Cl,growth inhibition (GI),Staphylococcus aureus [1],inactive
same,growth inhibition (GI),Staphylococcus aureus [2],Active
same,growth inhibition (GI),Staphylococcus aureus [3],Active
same,growth inhibition (GI),Staphylococcus aureus [4],Active
same,growth inhibition (GI),Staphylococcus aureus [5],inactive
same,growth inhibition (GI),Staphylococcus aureus [6],inactive
same,growth inhibition (GI),Staphylococcus aureus [7],Active
same,growth inhibition (GI),Staphylococcus aureus [8],Active
CC(C)OSSOC(C)C,Activity,Escherichia coli,inactive
same,Activity,[9],Non-toxic
same,growth inhibition (GI),Staphylococcus aureus [10],Active
same,growth inhibition (GI),Staphylococcus aureus [11],Active
same,growth inhibition (GI),Staphylococcus aureus [12],Active
same,Activity,Staphylococcus aureus [13],inactive
same,MIC,[14],4 µg/mL
same,growth inhibition (GI),Staphylococcus aureus [15],Active
same,growth inhibition (GI),Staphylococcus aureus [16],inactive
same,Activity,Staphylococcus aureus [17],2.04 ×10³ CFU/ml
same,growth inhibition (GI),Staphylococcus aureus [18],Active
same,growth inhibition (GI),Staphylococcus aureus [19],Active
same,MIC,Staphylococcus aureus [20],1 µg/mL
same,MIC,Candida albicans,0.5 µg/mL
same,MIC,Staphylococcus aureus [21],0.5 µg/mL
same,growth inhibition (GI),Staphylococcus aureus [22],inactive
same,Activity,Staphylococcus aureus [23],2.88 ×10³ CFU/ml
same,Activity,Staphylococcus aureus [24],>1.2 ×10⁶ CFU/ml
same,Activity,Staphylococcus aureus [25],3.86 ×10⁴ CFU/ml
same,Activity,Bartonella sp.,inactive
same,growth inhibition (GI),Staphylococcus aureus [26],inactive
